Results as given in ChEMBL document CHEMBL1126655, “Synthesis and antiviral activity of novel isonucleoside analogs” (J Med Chem, 1993).

Tests used:
[1] = test system: Human betaherpesvirus 5; assay: Antiviral activity against Human cytomegalovirus (AD169 strain); format: functional; conditions: read-out: ID50 (the source's name)
Summary of the method: (§1)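 WI-38 monolayers were infected, with virus adsorbed for 1–2 h. They were then overlaid with EMEM maintenance medium (1% carboxymethyl cellulose, 2.5% FBS) containing duplicate drug dilutions. Monolayers were stained after 4–6 days at 37 °C. ID50 was taken as the concentration giving 50% plaque reduction versus virus controls. Titrations were done in duplicate.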

[2] = test system: Human alphaherpesvirus 1; assay: Antiviral activity against Herpes simplex virus-1 (Schooler strain); format: functional; conditions: read-out: ID50 (the source's name); summary of the method: as §1
[3] = test system: Human alphaherpesvirus 3; assay: Antiviral activity against Varicella zoster virus (Ellen strain); format: functional; conditions: read-out: ID50 (the source's name); summary of the method: as §1
[4] = test system: WI-38; assay: Tested for growth inhibition against WI-38 cells; format: functional; conditions: Homo sapiens, read-out: ID50 (the source's name)
Summary of the method: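 WI-38 cells seeded at 1.2 × 10^6 per well, incubated overnight at 37 °C, then refed with growth medium (EMEM, 10% FBS) holding serial drug dilutions or none, for 3 more days at 37 °C. Quadruplicate cultures per concentration trypsinized and counted daily for viable cells by trypan blue exclusion.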

[5] = test system: Vaccinia virus; assay: Antiviral activity against vaccinia virus (CL strain); format: functional; conditions: Orthopoxvirus vaccinia; read-out: ID50 (the source's name)
[6] = Antiviral activity against Herpes simplex virus-1 (KOS strain); format: functional; conditions: Human alphaherpesvirus 1; read-out: ID50 (the source's name); summary of the method: as §1
[7] = test system: Human alphaherpesvirus 1; assay: Antiviral activity against Herpes simplex virus-1 (thymidine kinase deficient strains isolated as BVaraU resistant mutants of HSV-1 (KOS)); format: functional; conditions: read-out: ID50 (the source's name); summary of the method: as §1
[8] = test system: Cercopithecine alphaherpesvirus 9; assay: Antiviral activity against Simina varicella virus (G815 strain); format: functional; conditions: read-out: ID50 (the source's name)
Summary of the method: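 Simian varicella virus G815 was grown from infected Vero cells and assayed by plaque reduction on Vero monolayers. Virus was adsorbed 1–2 h, then overlaid with EMEM (1% carboxymethyl cellulose, 2.5% FBS) containing duplicate drug dilutions. Staining was after 4–6 days at 37 °C. ID50 was the concentration giving 50% plaque reduction versus virus controls.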

[9] = test system: Human alphaherpesvirus 3; assay: Antiviral activity against Varicella zoster virus (Kanno-Kohmura thymidine kinase deficient strain); format: functional; conditions: read-out: ID50 (the source's name); summary of the method: as §1
[10] = test system: Human alphaherpesvirus 3; assay: Antiviral activity against Varicella zoster virus (Ito strain); format: functional; conditions: read-out: ID50 (the source's name); summary of the method: as §1
[11] = test system: Human alphaherpesvirus 3; assay: Antiviral activity against Varicella zoster virus (Oka strain); format: functional; conditions: read-out: ID50 (the source's name); summary of the method: as §1
[12] = test system: Human alphaherpesvirus 3; assay: Antiviral activity against Varicella zoster virus (ppIIa strain); format: functional; conditions: read-out: ID50 (the source's name); summary of the method: as §1
[13] = test system: Human alphaherpesvirus 3; assay: Antiviral activity against Varicella zoster virus (9021 strain); format: functional; conditions: read-out: ID50 (the source's name); summary of the method: as §1
[14] = test system: Human alphaherpesvirus 2; assay: Antiviral activity against Herpes simplex virus-2 (thymidine kinase deficient strains isolated as BVaraU resistant mutants of HSV-1 (KOS)); format: functional; conditions: read-out: ID50 (the source's name)
[15] = test system: Mus musculus; assay: Protective dose against Herpes simplex virus type type -1 infection in mice at 200 mg/kg; format: functional; conditions: read-out: PD50
Summary of the method: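 Female Swiss-Webster mice (20–23 g), 10 per group, infected intraperitoneally with 10^3 PFU HSV-1 strain Schooler (Vero freeze-thaw extract) in 0.3% BSA-PBS. Subcutaneous dosing in PBS twice daily from 1 h postinfection for 5 days, 12.5–200 mg/kg/day. Survival scored over 21 days; PD50 from survival by probit analysis.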

[16] = test system: Mus musculus; assay: Protective dose against Herpes simplex virus type type -2 infection in mice at 200 mg/kg; format: functional; conditions: read-out: PD50
Summary of the method: (§2)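 Female Swiss-Webster mice (20–23 g), 10 per group, infected intraperitoneally with 10^6 PFU HSV-2 strain Curtis (Vero freeze-thaw extract) in 0.3% BSA-PBS. Drug given subcutaneously in PBS twice daily from 1 h postinfection for 5 days, doses 12.5–200 mg/kg/day. Survival followed 21 days; PD50 by probit analysis; mean day of death by Student's t-test versus placebo.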

[17] = test system: Mus musculus; assay: Number of survivors against Herpes simplex virus type-2 infection in mice at 25 mg/kg/day; format: functional
Summary of the method: (§3)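 Female Swiss-Webster mice (20–23 g, 10 per group) were infected ip with 10^6 PFU HSV-2 Curtis in 0.3% BSA-PBS. Dosing was sc twice daily in PBS from 1 h postinfection for 5 days. Survival was recorded over 21 days. Mean day of death was computed for dead mice and compared with placebo-treated infected controls by Student's t-test.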

[18] = test system: Mus musculus; assay: Number of survivors against Herpes simplex virus type-2 infection in mice at 50 mg/kg/day; format: functional; summary of the method: as §2
[19] = test system: Mus musculus; assay: Number of survivors against Herpes simplex virus type-1 infection in mice at 100 mg/kg/day; format: functional
Summary of the method: (§4)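 Female Swiss-Webster mice (20–23 g, 10 per group) were infected ip with 10^3 PFU HSV-1 Schooler in 0.3% BSA-PBS. Drug was given sc twice daily in PBS, starting 1 h postinfection, for 5 days. Survival was followed for 21 days. Mean day of death of dead animals was compared with placebo-treated infected controls by Student's t-test.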

[20] = test system: Mus musculus; assay: Number of survivors against Herpes simplex virus type-1 infection in mice at 12.5 mg/kg/day; format: functional; summary of the method: as §4
[21] = test system: Mus musculus; assay: Number of survivors against Herpes simplex virus type-1 infection in mice at 200 mg/kg/day; format: functional; summary of the method: as §4
[22] = test system: Mus musculus; assay: Number of survivors against Herpes simplex virus type-1 infection in mice at 25 mg/kg/day; format: functional; summary of the method: as §4
[23] = test system: Mus musculus; assay: Number of survivors against Herpes simplex virus type-1 infection in mice at 50 mg/kg/day; format: functional; summary of the method: as §4
[24] = test system: Mus musculus; assay: Number of survivors against Herpes simplex virus type-2 infection in mice at 100 mg/kg/day; format: functional; summary of the method: as §3
[25] = test system: Mus musculus; assay: Number of survivors against Herpes simplex virus type-2 infection in mice at 12.5 mg/kg/day; format: functional; summary of the method: as §3
[26] = test system: Mus musculus; assay: Number of survivors against Herpes simplex virus type-2 infection in mice at 150 mg/kg/day; format: functional; summary of the method: as §3
[27] = test system: Mus musculus; assay: Number of survivors against Herpes simplex virus type-2 infection in mice at 200 mg/kg/day; format: functional; summary of the method: as §3
[28] = test system: Mus musculus; assay: Day of death in lethal test against herpes simplex virus type-1 at 100 mg/kg/day (mean day of death +/-SD); format: ADME, organism-based; conditions: in vivo; summary of the method: as §4
[29] = test system: Mus musculus; assay: Day of death in lethal test against herpes simplex virus type-1 at 12.5 mg/kg/day (mean day of death +/-SD); format: ADME, organism-based; conditions: in vivo; summary of the method: as §4
[30] = test system: Mus musculus; assay: Day of death in lethal test against herpes simplex virus type-1 at 200 mg/kg/day (mean day of death +/-SD); format: ADME, organism-based; conditions: in vivo; summary of the method: as §4
[31] = test system: Mus musculus; assay: Day of death in lethal test against herpes simplex virus type-1 at 25 mg/kg/day (mean day of death +/-SD); format: ADME, organism-based; conditions: in vivo; summary of the method: as §4
[32] = test system: Mus musculus; assay: Day of death in lethal test against herpes simplex virus type-1 at 50 mg/kg/day (mean day of death +/-SD); format: ADME, organism-based; conditions: in vivo; summary of the method: as §4
[33] = test system: Mus musculus; assay: Day of death in lethal test against herpes simplex virus type-2 at 100 mg/kg/day (mean day of death +/-SD); format: ADME, organism-based; conditions: in vivo; summary of the method: as §3
[34] = test system: Mus musculus; assay: Day of death in lethal test against herpes simplex virus type-2 at 12.5 mg/kg/day (mean day of death +/-SD); format: ADME, organism-based; conditions: in vivo; summary of the method: as §3
[35] = test system: Mus musculus; assay: Day of death in lethal test against herpes simplex virus type-2 at 200 mg/kg/day (mean day of death +/-SD); format: ADME, organism-based; conditions: in vivo; summary of the method: as §3
[36] = test system: Mus musculus; assay: Day of death in lethal test against herpes simplex virus type-2 at 150 mg/kg/day (mean day of death +/-SD); format: ADME, organism-based; conditions: in vivo; summary of the method: as §3
[37] = test system: Mus musculus; assay: Number of survivors against Herpes simplex virus type-1 infection in mice at 150 mg/kg/day; format: functional; summary of the method: as §4

O=c1ccn([C@@H]2CO[C@H](CO)[C@H]2CO)c(=O)[nH]1
IC50 [1]: > 410 µM | IC50 [2]: > 410 µM | IC50 [3]: 100 µM

Nc1ccn([C@@H]2CO[C@H](CO)[C@H]2CO)c(=O)n1
IC50 [1]: 100 µM | IC50 [2]: 40 µM | IC50 [4]: 160 µM | IC50 [5]: 400 µM | IC50 [3]: 0.4 µM

Cc1cn([C@@H]2CO[C@H](CO)[C@H]2CO)c(=O)nc1N
IC50 [1]: > 390 µM | IC50 [2]: 390 µM | IC50 [3]: 200 µM

O=c1[nH]c(=O)n([C@@H]2CO[C@H](CO)[C@H]2CO)cc1/C=C/Br
IC50 [1]: > 290 µM | IC50 [6]: 3000 nM | IC50 [2]: 3 µM | IC50 [7]: > 290 µM | IC50 [8]: 30 µM | IC50 [9]: > 300 µM | IC50 [4]: > 800 µM | IC50 [5]: > 290 µM | IC50 [3]: 0.1 µM | IC50 [10]: 60 nM | IC50 [11]: 3 µM | IC50 [12]: 300 nM | IC50 [13]: 500 nM

Nc1nc2c(ncn2COCCO)c(=O)[nH]1 [ACYCLOVIR]
IC50 [1]: 40 µM | IC50 [14]: > 440 µM | IC50 [6]: 2000 nM | IC50 [2]: 0.9 µM | IC50 [7]: > 440 µM | ED50 [15]: > 200 mg/kg/day | ED50 [16]: > 200 mg/kg/day | Survivors [17]: 0 | Survivors [18]: 1 | Survivors [19]: 2 | Survivors [20]: 0 | Survivors [21]: 2 | Survivors [22]: 3 | Survivors [23]: 1 | Survivors [24]: 2 | Survivors [25]: 0 | Survivors [26]: 4 | Survivors [27]: 5 | Mean day of death [28]: 9.3 | Mean day of death [29]: 8.3 | Mean day of death [30]: 14 | Mean day of death [31]: 7.8 | Mean day of death [32]: 9 | Mean day of death [33]: 13.5 | Mean day of death [34]: 10 | Mean day of death [35]: 13 | IC50 [8]: 100 µM | IC50 [9]: 100 µM | IC50 [4]: > 800 µM | IC50 [3]: 4 µM | IC50 [10]: 2000 nM | IC50 [11]: 4 µM | IC50 [12]: 4000 nM | IC50 [13]: 2000 nM | Mean day of death [36]: 13 | Survivors [37]: 2
